Here are results for eleven compounds from ChEMBL document CHEMBL3580560, “Isolation, Structural Modification, and HIV Inhibition of Pentacyclic Lupane-Type Triterpenoids from Cassine xylocarpa and Maytenus cuzcoina” (J Nat Prod, 2015).

By inhibition is commonly meant the relative decrease from the control value, in per cent. Usually CC50 stands for the concentration at which the toxic effect on the cells reaches its halfway point. In general, IC50 refers to the concentration needed to halve the response being measured.

For data set [1], the system named is Human immunodeficiency virus 1. Kind of data set: Antiviral activity against HIV1 NL4.3-Ren infected in human MT2 cells assessed as inhibition of viral growth by measuring relative luminescence units at 10 uM measured 48 hrs post infection by luminometry relative to untreated control. Format: functional. Also noted: scale not given: the % may be the effect or the level left.

The nature of data set [2]: Selectivity index, ratio of CC50 for mock-infected human MT2 cells to IC50 for HIV1 NL4.3-Ren infected in human MT2 cells. It counts as functional.
In data set [3] the test system is Human immunodeficiency virus 1. Kind of data set: Antiviral activity against HIV1 NL4.3-Ren infected in human MT2 cells assessed as inhibition of viral growth at 10 uM measured 48 hrs post infection by luminometry. It counts as functional. Conditions: Human immunodeficiency virus 1, NL4.3-Ren, MT2, 48 h.
The nature of data set [4]: Cytotoxicity against mock-infected human MT2 cells assessed as reduction in cell viability incubated for 48 hrs by cell-titer Glo assay. It counts as cell-based. The essentials:
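Uninfected MT-2 cells received RPMI medium instead of viral supernatant and were treated in parallel with the same fivefold dilutions (100–0.032 μM). […] Values are the mean of at least three independent experiments.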

Data set [5] deals with Human immunodeficiency virus 1. Nature of the data set: Antiviral activity against HIV1 NL4.3-Ren infected in human MT2 cells assessed as inhibition of viral growth measured 48 hrs post infection by luminometry. Format: functional, organism-based. The conditions noted are these: Human immunodeficiency virus 1, NL4.3-Ren, MT2, 48 h. The essentials:
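MT-2 cells infected with X4-tropic HIV-1 NL4.3-Ren supernatant produced in 293T cells. Fivefold serial dilutions from 100 to 0.032 μM were tested. At 48 h postinfection, cells were lysed and Renilla luciferase RLU were measured. IC50 was fitted from the dose–response curve; values are the mean of at least three independent experiments.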

Each structure is given as a SMILES string.

As to `C=C(C=O)[C@@H]1CC[C@]2(C)CC[C@]3(C)[C@H](CC[C@@H]4[C@@]5(C)CCC(=O)C(C)(C)[C@@H]5CC[C@]43C)[C@@H]12`, the Activity in data set [1] worked out at 0%. In addition, in data set [2], the “Ratio CC50/IC50” value amounted to 4.2. Further, in data set [3], the inhibition at 10 µM is greater than 50%. Besides, in data set [4], the CC50 at 48 h amounted to 5.7 µM. Further, the IC50 in data set [5] came to 1.4 µM.

As to `C=C(C)[C@@H]1CC[C@]2(COC(C)=O)CC[C@]3(C)[C@H](CC[C@@H]4[C@@]5(C)CCC(=O)C(C)(C)[C@@H]5CC[C@]43C)[C@@H]12`, in data set [2], the “Ratio CC50/IC50” value worked out at 1.5. The inhibition at 10 µM in data set [3] was greater than 50%. Moreover, the CC50 at 48 h in data set [4] came out at 20 µM. Further, in data set [5], the IC50 is 13.4 µM.

As for `C=C1C(=O)O[C@@H]2C[C@]3(C)CC[C@]4(C)[C@H](CC[C@@H]5[C@@]6(C)CCC(=O)C(C)(C)[C@@H]6CC[C@]54C)[C@H]3[C@H]12` [OCHRACEOLIDE A], the “Ratio CC50/IC50” value in data set [2] is greater than 2.6. The inhibition at 10 µM in data set [3] is greater than 50%. In data set [4], the CC50 at 48 h is greater than 100 µM. Moreover, the IC50 in data set [5] was found to be 39 µM.

Turning to `C=C(C)[C@@H]1CC[C@]2(CO)CC[C@]3(C)[C@H](CC[C@@H]4[C@@]5(C)CC[C@@H](O)C(C)(C)[C@@H]5CC[C@]43C)[C@@H]12` [3-EPI-BETULIN], in data set [2], the “Ratio CC50/IC50” value was 2.3. For the same compound, the inhibition at 10 µM in data set [3] is greater than 50%. The CC50 at 48 h in data set [4] stood at 20 µM. Further, the IC50 in data set [5] is 8.8 µM.

Take `CC(C)(O)[C@@H]1CC[C@]2(C)CC[C@]3(C)[C@H](CC[C@@H]4[C@@]5(C)CCC(=O)C(C)(C)[C@@H]5[C@H](O)C[C@]43C)[C@@H]12`: the “Ratio CC50/IC50” value in data set [2] is greater than 14.3. The inhibition at 10 µM in data set [3] was greater than 50%. Besides, in data set [4], the CC50 at 48 h is greater than 100 µM. Further, in data set [5], the IC50 was found to be 7 µM.

As to `C=C(CO)[C@@H]1CC[C@]2(C)CC[C@]3(C)[C@H](CC[C@@H]4[C@@]5(C)CCC(=O)C(C)(C)[C@@H]5[C@H](O)C[C@]43C)[C@@H]12`, in data set [2], the “Ratio CC50/IC50” value worked out at 2.1. Moreover, in data set [3], the inhibition at 10 µM was greater than 50%. The CC50 at 48 h in data set [4] was 20 µM. Moreover, in data set [5], the IC50 worked out at 9.5 µM.

Take `C=C(C=O)[C@@H]1CC[C@]2(C)CC[C@]3(C)[C@H](CC[C@@H]4[C@@]5(C)CCC(=O)C(C)(C)[C@@H]5[C@H](O)C[C@]43C)[C@@H]12`: in data set [1], the Activity is given as 5%. The “Ratio CC50/IC50” value in data set [2] stood at 1.3. Besides, the inhibition at 10 µM in data set [3] is greater than 50%. In data set [4], the CC50 at 48 h stood at 10.4 µM. For the same compound, in data set [5], the IC50 came out at 7.9 µM.

`C=C(C)[C@@H]1CC[C@]2(C=O)CC[C@]3(C)[C@H](CC[C@@H]4[C@@]5(C)CCC(=O)C(C)(C)[C@@H]5CC[C@]43C)[C@@H]12` [BETULONAL]: the “Ratio CC50/IC50” value in data set [2] was 4.8. The inhibition at 10 µM in data set [3] was greater than 50%. In data set [4], the 50% cytotoxic concentration (CC50) at 48 h worked out at 20 µM. Also, in data set [5], the concentration for half-maximal inhibition (IC50) came to 4.2 µM.

For the compound `C=C(COC(C)=O)[C@@H]1CC[C@]2(C)CC[C@]3(C)[C@H](CC[C@@H]4[C@@]5(C)CCC(=O)C(C)(C)[C@@H]5CC[C@]43C)[C@@H]12`, in data set [2], the “Ratio CC50/IC50” value turned out to be 2.8. In addition, the inhibition at 10 µM in data set [3] is greater than 50%. The CC50 at 48 h in data set [4] turned out to be 36.2 µM. In data set [5], the IC50 came out at 13.1 µM.

Consider `C=C(C=O)[C@@H]1CC[C@]2(COC(C)=O)CC[C@]3(C)[C@H](CC[C@@H]4[C@@]5(C)CC[C@H](O)C(C)(C)[C@@H]5CC[C@]43C)[C@@H]12`, for which the Activity in data set [1] worked out at 0%. Moreover, the “Ratio CC50/IC50” value in data set [2] is 8.2. Further, the inhibition at 10 µM in data set [3] was greater than 50%. The CC50 at 48 h in data set [4] worked out at 14.2 µM. Also, the IC50 in data set [5] came to 1.7 µM.

Consider `C=C(C)[C@@H]1CC[C@]2(C)CC[C@]3(C)[C@H](CC[C@@H]4[C@@]5(CO)CC[C@H](O)C(C)(C)[C@@H]5CC[C@]43C)[C@@H]12`, for which, in data set [2], the “Ratio CC50/IC50” value is 2.9. For the same compound, in data set [3], the inhibition at 10 µM was greater than 50%. In addition, in data set [4], the CC50 at 48 h stood at 20 µM. The IC50 in data set [5] is 6.9 µM.
